Active and inactive are the calls of the source. No cut-off for these calls is given here.
What was measured:
Mus musculus [1] = test: Convulsant activity in Swiss-Webster Royal Hart mouse at 100 to 300 mg/kg, ip administered as aqueous solution; assay type: ADME, organism-based; design: dose 100-300 mg/kg, route intraperitoneal; details: in vivo
In short: (§1)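 Male Swiss-Webster Royal Hart mice, groups of ten per dose level, doses up to 300 mg/kg per group. Water-soluble salts were given po or ip as aqueous solutions. Analgesia was tested by Haffner tail clamp and phenylquinone-induced writhing, anti-diarrheal effect as colonic propulsive motility, plus general behaviour observation.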

Mus musculus [2] = test: Analgesic activity in Swiss-Webster Royal Hart mouse at 20 to 100 mg/kg, po administered as aqueous solution by phenylquinone-induced writhing test; assay type: functional, organism-based; in short: as §1
Mus musculus [3] = test: Analgesic activity in Swiss-Webster Royal Hart mouse at 20 to 100 mg/kg, po administered as aqueous solution by Haffner tail clamp test; assay type: functional, organism-based; in short: as §1
Mus musculus [4] = test: Antidiarrheal activity in Swiss-Webster Royal Hart mouse assessed as colonic propulsive motility at 20 to 100 mg/kg, po administered as aqueous solution; assay type: functional, organism-based; in short: as §1
Mus musculus [5] = test: Analgesic activity in Swiss-Webster Royal Hart mouse at 20 to 100 mg/kg, po administered as solution in 30% aqueous propylene glycol by phenylquinone-induced writhing test; assay type: functional, organism-based
In short: (§2)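 Male Swiss-Webster Royal Hart mice, ten per dose level, doses up to 300 mg/kg per group. Salt was dissolved in 30% aqueous propylene glycol and dosed po or ip. Analgesia was tested by Haffner tail clamp and phenylquinone-induced writhing, anti-diarrheal effect as colonic propulsive motility.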

[6] = Dissociation constant, pKa of the compound; assay type: physicochemical
In short: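 Apparent pKa* measured in 66% aqueous dimethylformamide at 30° by potentiometric titration of monoperchlorate salts with 0.1 M NaOH, with pH recorded via a combination electrode on a recording titrator.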

Mus musculus [7] = test: Analgesic activity in Swiss-Webster Royal Hart mouse at 20 to 100 mg/kg, po administered as solution in 30% aqueous propylene glycol by Haffner tail clamp test; assay type: functional, organism-based; in short: as §2
Mus musculus [8] = test: Antidiarrheal activity in Swiss-Webster Royal Hart mouse assessed as colonic propulsive motility at 20 to 100 mg/kg, po administered as solution in 30% aqueous propylene glycol; assay type: functional, organism-based; in short: as §2
Mus musculus [9] = test: Antidiarrheal activity in Swiss-Webster Royal Hart mouse assessed as decrease in colonic propulsive motility at 10 mg/kg, ip; assay type: functional, organism-based; design: dose 10 mg/kg
Mus musculus [10] = test: Analgesic activity in sc dosed Swiss-Webster Royal Hart mouse after 30 mins by Haffner tail clamp test; assay type: functional; details: 0.5 h
Mus musculus [11] = test: Convulsant activity in Swiss-Webster Royal Hart mouse at 30 to 100 mg/kg, ip administered as aqueous solution; assay type: ADME, organism-based; design: dose 30-100 mg/kg, route intraperitoneal; details: in vivo; in short: as §1

CCC(=O)OC1(c2ccccc2)C2CN(C)CC1CN(C)C2.CS(=O)(=O)O (stereo not given)
Activity (Mus musculus [1]): Toxic | Activity (Mus musculus [2]): inactive | Activity (Mus musculus [3]): inactive | Activity (Mus musculus [4]): inactive | Activity (Mus musculus [5]): inactive | pKa [6]: 11 | Activity (Mus musculus [7]): inactive | Activity (Mus musculus [8]): inactive

COC1(c2ccccc2)C2CN(C)CC1CN(C)C2 (stereo not given)
Activity (Mus musculus [2]): inactive | Activity (Mus musculus [3]): inactive | Activity (Mus musculus [4]): inactive | Activity (Mus musculus [5]): inactive | pKa [6]: 11.7 | Activity (Mus musculus [7]): inactive | Activity (Mus musculus [8]): inactive

CO[C@]1(c2ccccc2)[C@@H]2CCC[C@H]1CN(C)C2
inhibition (Mus musculus [9]): Active | ED50 (Mus musculus [10]): 3.9 mg/kg

CC1(C)C2CCC1(CS(=O)(=O)O)C(=O)C2.CN1C[C@H]2CN(C)C[C@H](C1)[C@@]2(O)c1ccccc1
Activity (Mus musculus [11]): Toxic | Activity (Mus musculus [2]): inactive | Activity (Mus musculus [3]): inactive | Activity (Mus musculus [4]): inactive | Activity (Mus musculus [5]): inactive | pKa [6]: 11.7 | Activity (Mus musculus [7]): inactive | Activity (Mus musculus [8]): inactive

Reference: ChEMBL document CHEMBL3271960, “7-Aza analogs of the analgetic agent azabicyclane. Synthesis and pharmacologic analysis” (J Med Chem, 1976)
